Published values from different studies.
Protocols differ between the studies behind these lines.
Target: Tyrosine-protein kinase Mer (MERTK, Homo sapiens, UniProt Q12866)
Residues used in one study (Q12866 21-999): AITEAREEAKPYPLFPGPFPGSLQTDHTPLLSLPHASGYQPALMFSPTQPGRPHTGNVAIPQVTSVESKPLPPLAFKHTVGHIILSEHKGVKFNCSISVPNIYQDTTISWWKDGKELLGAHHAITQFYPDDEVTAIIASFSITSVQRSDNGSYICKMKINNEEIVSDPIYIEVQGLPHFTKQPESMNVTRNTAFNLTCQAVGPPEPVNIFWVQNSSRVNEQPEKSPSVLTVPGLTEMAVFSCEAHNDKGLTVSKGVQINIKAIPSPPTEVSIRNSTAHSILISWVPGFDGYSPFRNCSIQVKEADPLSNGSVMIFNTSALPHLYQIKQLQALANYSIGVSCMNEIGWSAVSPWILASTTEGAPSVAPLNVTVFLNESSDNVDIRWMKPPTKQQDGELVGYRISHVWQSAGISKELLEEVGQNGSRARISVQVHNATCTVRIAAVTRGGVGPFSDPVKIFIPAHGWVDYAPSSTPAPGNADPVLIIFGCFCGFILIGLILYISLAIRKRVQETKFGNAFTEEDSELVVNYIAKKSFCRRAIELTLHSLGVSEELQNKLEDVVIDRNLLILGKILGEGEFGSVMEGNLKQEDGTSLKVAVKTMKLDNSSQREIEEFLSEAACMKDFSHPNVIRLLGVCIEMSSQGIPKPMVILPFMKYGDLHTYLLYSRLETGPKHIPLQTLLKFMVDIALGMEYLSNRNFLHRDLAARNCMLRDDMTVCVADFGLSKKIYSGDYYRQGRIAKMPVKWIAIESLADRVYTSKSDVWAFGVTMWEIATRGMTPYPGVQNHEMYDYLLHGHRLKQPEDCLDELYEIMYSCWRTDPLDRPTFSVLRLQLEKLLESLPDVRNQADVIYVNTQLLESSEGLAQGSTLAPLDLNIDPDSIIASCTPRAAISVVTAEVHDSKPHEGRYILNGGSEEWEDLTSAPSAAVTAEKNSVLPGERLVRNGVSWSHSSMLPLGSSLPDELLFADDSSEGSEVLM

Cc1cnc(NC2CCOCC2)nc1-n1cnc(C(=O)NC(CN)c2cc(F)cc(Cl)c2)c1 (stereo not drawn)
remaining activity (enzyme activity; inhibitor; radiometric; 1 µM): 96%

Cc1ccc(NC(=O)c2ccc(C)c(C(F)(F)F)c2)cc1C#Cc1nn(C2CCC(O)CC2)c2ncnc(N)c12 (stereo not drawn)
remaining signal (cell-free assay; 10 µM): 0%

CNC(=O)c1cc(Oc2ccc(NC(=O)Nc3ccc(Cl)c(C(F)(F)F)c3)cc2)ccn1
inhibition (enzyme activity; inhibitor; 0.3 µM): 26%

Cn1c2c(c3ccc(Cl)c(Cl)c31)C(C#N)C(C)(C)NC2=O (stereo not drawn)
ΔTm (thermal stability; DSF; 10 µM): -0.9 °C

Cc1ccc(C(=O)Nc2ccc(CN3CCN(C)CC3)c(C(F)(F)F)c2)cc1C#Cc1cnc2cccnn12
remaining activity (enzyme activity; 23.5 nM): 86%

CNCc1ccccc1-c1csc([C@H](C)Nc2nc(C)nc3cc(OC)c(OC)cc23)c1
remaining binding (cell-free assay; competition with immobilised ligand; 1 µM): 72%

CCN1CCC2(CC1)NC(=O)c1c(c3ccc(Cl)c(Cl)c3n1C)C2C#N (racemic)
ΔTm (thermal stability; DSF; 10 µM): 1 °C

Nc1ncnc2occ(-c3ccc(NC(=O)Nc4cc(C(F)(F)F)ccc4F)cc3)c12
remaining signal (cell-free assay; 20 µM): 0.25%

O=C(Nc1cnn(-c2csc(C(=O)NC3COC3)c2)c1)Nc1ccccc1Cl
remaining activity (enzyme activity; inhibitor; 5 µM): 92.7%

CNC(=O)c1cc2c(Oc3ccc(NC(=O)C4(C(=O)Nc5ccc(F)cc5)CC4)cc3)ccnc2cc1OC
inhibition (enzyme activity; inhibitor; radiometric; 1 µM): 99%

CNC(=O)Nc1ccc2c(c1)[C@@]1(CC2)OC(=O)N(CC(=O)N(Cc2ccc(F)cc2)[C@@H](C)C(F)(F)F)C1=O
remaining binding (cell-free assay; competition with immobilised ligand; 1 µM): 100%

Cc1ccc(Nc2nccc(N(C)c3ccc4c(C)n(C)nc4c3)n2)cc1S(N)(=O)=O
inhibition (enzyme activity; inhibitor; 0.3 µM): 32%

CCCCN(CCCC)C(=O)CN1C[C@@H](c2cc(OC)c3c(c2)OCO3)[C@H](C(=O)O)[C@H]1CC(C)(C)CCC
remaining binding (cell-free assay; competition with immobilised ligand; 1 µM): 100%

Cn1c2c(Cl)c(Cl)ccc2c2cn[nH]c(=O)c21
ΔTm (thermal stability; DSF; 10 µM): -0.5 °C

COc1cc2ncnc(Nc3ccc(Oc4ccccc4)c(C)c3C)c2cc1OC
inhibition (enzyme activity; inhibitor; 1 µM): 28%

CN(C)C(=O)Cn1cc(-c2nc([C@@](C)(c3ccc(-c4cnc(N)nc4)cc3)C3CC3)no2)cn1
remaining binding (cell-free assay; competition with immobilised ligand; 1 µM): 100%

CC(C)(O)[C@H]1CC[C@H](Nc2ccc3ncc(-c4cccc(C(F)(F)F)c4)n3n2)CC1
remaining activity (enzyme activity; inhibitor; 1 µM): 64.1%

Cn1c2c(Cl)c(Cl)ccc2c2cc[nH]c(=O)c21
ΔTm (thermal stability; DSF; 10 µM): 1.3 °C

COc1cc2nccc(Oc3ccc(NC(=O)c4c5n(n(-c6ccc(F)cc6)c4=O)CCCC5)cc3)c2cc1OC
inhibition (enzyme activity; inhibitor; 0.1 µM): 100%

N#CCCc1ccc2c(c1)-c1[nH]c3ccc([N+](=O)[O-])cc3c1CC(=O)N2
remaining signal (cell-free assay; 0.5 µM): 77.5%

COc1ccc2c(O[C@@H]3C[C@H]4C(=O)N[C@]5(C(=O)O)CC5/C=C\CCCCC[C@H](NC(=O)OC5CCCC5)C(=O)N4C3)cc(-c3csc(NC(=O)C(C)C)n3)nc2c1C (stereo partly drawn)
remaining binding (cell-free assay; competition with immobilised ligand; 1 µM): 70%

Cn1c2c(c3ccc(Cl)c(Cl)c31)C(C#N)C1(CCOCC1)NC2=O (stereo not drawn)
ΔTm (thermal stability; DSF; 10 µM): -0.5 °C

CC(C)(C)c1nc(-c2cccc(NS(=O)(=O)c3c(F)cccc3F)c2F)c(-c2ccnc(N)n2)s1
remaining activity (enzyme activity; inhibitor; radiometric; 1 µM): 115%

Cc1sc(C(=O)NC2COC2)cc1-n1cc(NC(=O)Nc2c(F)cccc2Cl)cn1
remaining activity (enzyme activity; inhibitor; 10 µM): 103%

CCCOc1ccc([C@H]2[C@H](C(=O)O)[C@@H](c3ccc4c(c3)OCO4)CN2CC(=O)Nc2c(CC)cccc2CC)cc1
remaining binding (cell-free assay; competition with immobilised ligand; 1 µM): 87%

CCN(CC)c1ccc(C2=NNC(=O)CC2C)cc1[N+](=O)[O-] (stereo not drawn)
remaining activity (enzyme activity; inhibitor; 10 µM): 97%

O=C(NS(=O)(=O)c1ccc(NCC2CCOCC2)c([N+](=O)[O-])c1)c1ccc(N2CCN(Cc3ccc(C(F)(F)F)cc3-c3ccc(Cl)cc3)CC2)cc1Oc1cnc2[nH]ccc2c1
remaining binding (cell-free assay; competition with immobilised ligand; 1 µM): 100%

CCN(CC)CCNC(=O)c1c(C)[nH]c(/C=C2\C(=O)Nc3ccc(F)cc32)c1C
inhibition (enzyme activity; inhibitor; 0.3 µM): 94%

CC(C)(O)c1cncc(-c2nc3ccc(F)cc3n2C2CC2)c1
remaining binding (cell-free assay; competition with immobilised ligand; 1 µM): 96%

O=C1Nc2ccc(Cl)cc2C1=Cc1cc(Cl)c(O)c(Cl)c1
remaining signal (cell-free assay; 0.5 µM): 88.4%
